# Results as given in paper PMC10084868 (International Journal of Nanomedicine, 2023).
# Key:
# [1] = powdered drugs, reported previously; cited from earlier work
# [2] = test system: zebrafish haematopoiesis; assay: Haemoglobin; assay type: in vivo; conditions: zebrafish embryos; F1 starting from 0.4 µg/mL; haemoglobin staining and video
# Outline: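 Shield-stage embryos were exposed to the formulation at 0.4 µg/mL and raised to the 20-somite stage, then given 0.003% (final) phenylthiourea to block pigmentation. They were then rinsed and fixed in 4% paraformaldehyde.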
# [3] = humans; cited from earlier work
Structure (SMILES),dissolution rate (release) of powdered drug [1],effect on blood circulation / haematopoiesis [2],increase of bioavailability of CUR with concomitant PP vs CUR alone [3] [%]
"O=C(/C=C/C=C/c1ccc2c(c1)OCO2)N1CCCCC1 [PP, Piperine]",less than 20%,did not affect haematopoiesis,
"COc1cc(/C=C/C(=O)CC(=O)/C=C/c2ccc(O)c(OC)c2)ccc1O [CUR, Curcumin]",less than 20%,did not affect haematopoiesis,2000
